This is an account of results in ChEMBL document CHEMBL4138315, “Synthesis and Evaluation of a Novel Bivalent Selective Antagonist for the Mu-Delta Opioid Receptor Heterodimer that Reduces Morphine Withdrawal in Mice” (J Med Chem, 2018).

The species named for data set [1] is Mus musculus. The data set is described as follows: Antinociceptive activity in CD1 mouse assessed as reduction in morphine-induced nociception at 10 nmol pretreated for 5 mins followed by morphine injection measured up to 2 hrs by tail flick assay. The data set is classed as functional, organism-based. In outline:
(§1)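 Male CD-1 mice received 10 nmol icv (vehicle 2% DMSO/10% Tween80/88% water), 5 min before sc agonist. SNC80 was 10 mg/kg in 20% DMSO/10% Tween80/70% saline; morphine was given in saline. 52°C tail flick, 10 s cutoff, recorded over a 2 h time course; experimenter blinded.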

Data set [2] addresses T1, Opioid receptors; mu & delta (Homo sapiens, UniProt P41143+P35372). The data set is described as follows: Antagonist activity at human MOR expressed in CHO cell membranes mixed with human DOR expressed in CHO cell membranes assessed as inhibition of CYM51010-induced [35S]-GTPgammaS binding preincubated for 5 mins followed by CYM51010 and [35S]-GTPgammaS addition measured after 80 mins. The data set is classed as functional. In outline:
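MOR-CHO and DOR-CHO membranes mixed at the molar ratio from MDOR-CHO saturation binding (Bmax 7.9 pmol/mg DOR, 1.1 pmol/mg MOR). Antagonist curve preincubated 5 min, then 1 µM CYM51010 and 0.1 nM 35S-GTPγS. Incubated 30°C, 80 min, then filtered and counted. Normalized to CYM51010 alone and vehicle. N = 3 independent experiments in duplicate.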

In data set [3] the target is T1, Opioid receptors; mu & delta. The data set is described as follows: Displacement of [3H]-diprenorphine from human mu-delta opioid receptor expressed in CHO cell membranes after 80 mins by scintillation counting analysis. In short, it runs like this: (§2)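 Competition binding on MOR-, DOR- or MDOR-CHO membranes used a fixed 3H-diprenorphine level against competitor concentration curves; 30°C, 80 min, GF/B filtration, scintillation counting. Nonspecific binding defined with 500 nM each DMT-Tic-Ala-OH and CTAP. Ki was derived from IC50 and the 3H-diprenorphine KD in each line; MDOR data fitted with a 2-site model. N = 3-4, mean ± SEM.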
On the technique in general: Displacement assays read how much labelled ligand stays bound in the presence of the test substance.

The subject of data set [4] is Mus musculus. Put plainly: Antinociceptive activity in CD1 mouse assessed as reduction in DAMGO-induced nociception up to10 nmol, icv pretreated for 5 mins followed by DAMGO injection measured up to 2 hrs by tail flick assay. The data set is classed as functional, organism-based. (In general: Thermal pain tests record how soon the animal reacts.)
Data set [5] deals with T1, Opioid receptors; mu & delta. The data set is described as follows: Antagonist activity at human mu-delta opioid receptor heterodimer expressed in CHO cell membranes assessed as inhibition of CYM51010-induced [35S]-GTPgammaS binding at high site fraction preincubated for 5 mins followed by CYM51010 and [35S]-GTPgammaS addition measured after 80 mins relative to control. The data set is classed as functional. In outline:
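35S-GTPγS coupling in MDOR-CHO membranes: 5 min antagonist pre-incubation, then 1 µM CYM51010 plus 0.1 nM 35S-GTPγS, 30°C for 80 min, filtration and scintillation read. A 3-variable 2-site antagonist fit gave FHIGH, the fraction of the high-potency site. N = 3-4 independent experiments.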
(GTPγS is a poorly hydrolysed GTP analogue; its binding reports G protein activation.)

In data set [6] the test system is Mus musculus. The data set is described as follows: Reduction in morphine dependence expression in acute morphine dependence ICR mouse model assessed as inhibition of naloxone-precipitated GI effects of withdrawal at 1 nmol, […] administered 5 mins prior to naloxone injection measured up to 20 mins. The data set is classed as functional, organism-based.
The test system of data set [7] is Mus musculus. The data set is described as follows: Reduction in morphine dependence expression in chronic morphine dependence ICR mouse model assessed as inhibition of naloxone-precipitated jumping behavior at 1 nmol, icv administered 5 mins prior to naloxone injection measured up to 20 mins relative to control. The arrangement: scale not given: the % may be the effect or the level left. The data set is classed as functional. In short, it runs like this: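 Chronic dependence: morphine sc twice daily at 10, 20 and 35 mg/kg on days 1-3, single 35 mg/kg on morning of day 4. Naloxone 30 mg/kg ip 4 h later. 1 nmol icv or vehicle 5 min before naloxone. Jumps counted over 20 min in plexiglass cylinders, then urine and feces weighed.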

Data set [8] concerns the target Mu-type opioid receptor (Homo sapiens, UniProt P35372). Put plainly: Antagonist activity at human MOR expressed in CHO cell membranes assessed as inhibition of CYM51010-induced [35S]-GTPgammaS binding preincubated for 5 mins followed by CYM51010 and [35S]-GTPgammaS addition measured after 80 mins. The data set is classed as functional. As to conditions: cho. In outline: (§3)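 Membranes from CHO cells stably expressing human opioid receptor (N-terminal tagged) were preincubated 5 min with antagonist concentration curves, then given 1 µM CYM51010 and 0.1 nM 35S-GTPγS; 30°C, 80 min, GF/B filtration, scintillation counting. Normalized to CYM51010 alone (100%) and vehicle (0%). Fits: 1-site for MOR/DOR (IC50), 2-site for MDOR (IC50HIGH). N = 3-4, duplicate, mean ± SEM.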

The test system of data set [9] is Mus musculus. Put plainly: Effect on tail flick response in CD1 mouse up to 10 nmol, icv measured up to 2 hrs. The following applies: in vivo, icv_or_intrathecal. The data set is classed as ADME, organism-based. In short, it runs like this: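 Naïve male CD-1 mice were given a dose range up to 10 nmol icv, 5 min before icv vehicle in place of agonist. Tail flick latency in 52°C water (10 s cutoff) recorded over 2 h, baseline first; experimenter blinded.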

In data set [10] the target is T1, Opioid receptors; mu & delta. Put plainly: Displacement of [3H]-diprenorphine from human mu-delta opioid receptor heterodimer expressed in CHO cell membranes at high site fraction after 80 mins by scintillation counting analysis relative to control.
Data set [11] relates to Mus musculus. The data set is described as follows: Reduction in morphine dependence expression in acute morphine dependence ICR mouse model assessed as reduction in jumping behavior at 1 nmol, icv up to 20 mins. The data set is classed as functional, organism-based. In outline:
(§4)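 Acute dependence: morphine 100 mg/kg sc, then naloxone 10 mg/kg ip 4 h later. 1 nmol icv or vehicle given 5 min before naloxone; one control arm had no naloxone. Mice observed 20 min in plexiglass cylinders; jumps counted, then urine and feces weighed.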

The test system of data set [12] is Mus musculus. Put plainly: Reduction in morphine dependence expression in acute morphine dependence ICR mouse model assessed as reduction in GI output at 1 nmol, icv up to 20 mins. The data set is classed as functional, organism-based. In short, it runs like this: as §4
The subject of data set [13] is Mus musculus. The data set is described as follows: Reduction in morphine dependence expression in chronic morphine dependence ICR mouse model assessed as inhibition of naloxone-precipitated GI effects of withdrawal at 1 nmol, […] administered 5 mins prior to naloxone injection measured up to 20 mins. The data set is classed as functional, organism-based.
For data set [14], the species on record is Mus musculus. The data set is described as follows: Antinociceptive activity in CD1 mouse assessed as reduction in SNC80-induced nociception at 10 nmol pretreated for 5 mins followed by SNC80 injection measured up to 2 hrs by tail flick assay. The data set is classed as functional, organism-based. In outline: as §1
Data set [15] addresses Delta-type opioid receptor (Homo sapiens, UniProt P41143). The data set is described as follows: Displacement of [3H]-diprenorphine from human DOR expressed in CHO cell membranes after 80 mins by scintillation counting analysis. The following applies: cho. In short, it runs like this: as §2
For data set [16], the species on record is Homo sapiens. The data set is described as follows: Selectivity ratio of IC50H for human mu-delta opioid receptor heterodimer expressed in CHO cell membranes to IC50 for human DOR expressed in CHO cell membranes. The data set is classed as cell-based.
Data set [17] has as its target T1, Opioid receptors; mu & delta. Put plainly: Antagonist activity at human mu-delta opioid receptor heterodimer expressed in CHO cell membranes assessed as inhibition of CYM51010-induced [35S]-GTPgammaS binding at high site fraction preincubated for 5 mins followed by CYM51010 and [35S]-GTPgammaS addition measured after 80 mins. The data set is classed as functional. In short, it runs like this:
as §3

Data set [18] is filed under the species Homo sapiens. Put plainly: Selectivity ratio of KiH for human mu-delta opioid receptor heterodimer expressed in CHO cell membranes to Ki for human DOR expressed in CHO cell membranes. The data set is classed as cell-based.
Data set [19] concerns Mus musculus. The data set is described as follows: Antinociceptive activity in icv dosed CD1 mouse assessed as reduction in CYM51010-induced nociception pretreated for 5 mins followed by CYM51010 injection measured up to 2 hrs by tail flick assay. The data set is classed as functional.

The IC50 is the midpoint of a concentration-inhibition curve. Usually Ki stands for the equilibrium dissociation constant of an inhibitor or competing ligand from its target.

The source made the active and inactive calls.

T1 sequence (P35372 whole entry, looked up): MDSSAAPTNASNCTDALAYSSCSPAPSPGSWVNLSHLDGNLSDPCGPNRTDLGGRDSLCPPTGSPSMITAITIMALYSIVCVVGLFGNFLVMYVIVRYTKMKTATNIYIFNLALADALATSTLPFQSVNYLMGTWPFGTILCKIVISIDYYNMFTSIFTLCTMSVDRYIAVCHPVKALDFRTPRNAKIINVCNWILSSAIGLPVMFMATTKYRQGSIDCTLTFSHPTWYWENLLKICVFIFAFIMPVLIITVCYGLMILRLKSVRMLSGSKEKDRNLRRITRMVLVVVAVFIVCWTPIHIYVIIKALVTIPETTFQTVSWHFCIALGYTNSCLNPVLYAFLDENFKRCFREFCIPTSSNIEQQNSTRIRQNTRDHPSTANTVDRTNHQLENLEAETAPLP
T1 sequence (P41143 whole entry, looked up): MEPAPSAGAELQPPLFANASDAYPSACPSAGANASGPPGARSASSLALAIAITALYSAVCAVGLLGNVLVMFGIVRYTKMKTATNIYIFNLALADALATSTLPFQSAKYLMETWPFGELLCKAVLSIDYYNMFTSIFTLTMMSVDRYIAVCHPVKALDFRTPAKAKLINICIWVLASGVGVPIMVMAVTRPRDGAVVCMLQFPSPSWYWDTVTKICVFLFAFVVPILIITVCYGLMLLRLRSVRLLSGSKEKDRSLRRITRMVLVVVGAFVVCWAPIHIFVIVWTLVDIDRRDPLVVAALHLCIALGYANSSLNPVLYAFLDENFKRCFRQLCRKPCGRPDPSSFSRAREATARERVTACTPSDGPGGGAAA
Chain of Delta-type opioid receptor (P41143 whole entry): as the sequence (P41143 whole entry, looked up) above
Chain of Mu-type opioid receptor (P35372 whole entry): as the sequence (P35372 whole entry, looked up) above

On to `N[C@@H](Cc1ccc(O)cc1)C(=O)N1Cc2ccccc2C[C@@H]1C(=O)NCC(=O)NCCCCC(=O)N[C@H](CCCCNC(=O)CCCCNC(=O)CNC(=O)[C@@H](Cc1cccc2ccccc12)NC(=O)[C@H](Cc1ccccc1)NC(=O)[C@@H]1CCCN1C(=O)[C@@H](N)Cc1ccc(O)cc1)C(=O)O`, for which the result in [1], in [12] and in data set [13] was Active. Moreover, the IC50H was 89 nM in data set [2] and 0.85 nM in data set [17]. In addition, the IC50L in data set [2] and in [17] was greater than 1000 nM throughout. In data set [3], this compound gave a KiH of 0.63 nM. Further, the outcome in data set [4], in data set [6], in data set [11] and in data set [14] was inactive. Moreover, the Imax in data set [5] turned out to be 39%; in data set [10], 11%. Besides, the figures for the Activity in data set [7], in [9] and in data set [19] were 85.2%, “Non-Toxic” and “Dose-dependent effect”, respectively. In addition, the IC50 in [8] is greater than 1000 nM. In [15], this compound registered an inhibition constant Ki of 84 nM. Also, the Ratio IC50 in data set [16] stood at 89. Besides, the Ratio Ki in [18] was determined as 133. Moreover, the A50 in data set [19] was 2.04 nmol.
